According to ChEMBL document CHEMBL1137220, “2-(2-(dimethylaminomethyl)phenoxy)-5-iodophenylamine: an improved serotonin transporter imaging agent” (J Med Chem, 2004):
pKi: −log10 of the molar value.

Legend:
[1] = target: Sodium-dependent dopamine transporter (Homo sapiens, UniProt Q01959); experiment: Binding affinity for dopamine transporter expressed in […] cells; assay type: cell-based
In short: (§1)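 Membranes from confluent pig kidney LLC-PK₁ cells stably expressing the respective transporter, homogenized and pelleted, 30–40 μg protein. Incubated with 0.4 nM [¹²⁵I]IPT or [¹²⁵I]IDAM and 8–10 competitor concentrations (10⁻¹⁰ to 10⁻⁵ M) in 50 mM Tris-HCl pH 7.4, 120 mM NaCl, 0.1% BSA, 1 h at room temperature. Nonspecific binding was defined with 10 μM CFT for IPT and 1 μM IDAM for IDAM. Filtration, gamma counting, nonlinear regression for Ki.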

[2] = target: Sodium-dependent serotonin transporter (Homo sapiens, UniProt P31645); experiment: Binding affinity for serotonin transporter expressed in […] cells; assay type: cell-based; in short: as §1
Chain of Sodium-dependent serotonin transporter (P31645 whole entry): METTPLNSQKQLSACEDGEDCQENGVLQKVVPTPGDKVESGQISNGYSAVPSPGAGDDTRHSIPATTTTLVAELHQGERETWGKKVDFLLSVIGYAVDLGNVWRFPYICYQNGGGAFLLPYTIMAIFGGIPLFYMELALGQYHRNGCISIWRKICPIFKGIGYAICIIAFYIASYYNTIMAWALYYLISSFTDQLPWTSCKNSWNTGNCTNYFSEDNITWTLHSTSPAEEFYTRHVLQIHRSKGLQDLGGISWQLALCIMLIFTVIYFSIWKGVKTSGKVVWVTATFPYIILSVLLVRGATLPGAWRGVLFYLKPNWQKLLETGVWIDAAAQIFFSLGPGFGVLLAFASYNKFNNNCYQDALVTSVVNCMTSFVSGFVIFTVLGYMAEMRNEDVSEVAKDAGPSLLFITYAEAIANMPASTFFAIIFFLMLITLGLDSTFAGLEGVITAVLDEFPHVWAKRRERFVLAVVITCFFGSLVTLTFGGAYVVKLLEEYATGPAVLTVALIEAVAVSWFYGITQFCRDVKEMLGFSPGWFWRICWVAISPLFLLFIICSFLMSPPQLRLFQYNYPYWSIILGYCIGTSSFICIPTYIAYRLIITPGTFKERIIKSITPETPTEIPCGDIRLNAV

Chain of Sodium-dependent dopamine transporter (Q01959 whole entry): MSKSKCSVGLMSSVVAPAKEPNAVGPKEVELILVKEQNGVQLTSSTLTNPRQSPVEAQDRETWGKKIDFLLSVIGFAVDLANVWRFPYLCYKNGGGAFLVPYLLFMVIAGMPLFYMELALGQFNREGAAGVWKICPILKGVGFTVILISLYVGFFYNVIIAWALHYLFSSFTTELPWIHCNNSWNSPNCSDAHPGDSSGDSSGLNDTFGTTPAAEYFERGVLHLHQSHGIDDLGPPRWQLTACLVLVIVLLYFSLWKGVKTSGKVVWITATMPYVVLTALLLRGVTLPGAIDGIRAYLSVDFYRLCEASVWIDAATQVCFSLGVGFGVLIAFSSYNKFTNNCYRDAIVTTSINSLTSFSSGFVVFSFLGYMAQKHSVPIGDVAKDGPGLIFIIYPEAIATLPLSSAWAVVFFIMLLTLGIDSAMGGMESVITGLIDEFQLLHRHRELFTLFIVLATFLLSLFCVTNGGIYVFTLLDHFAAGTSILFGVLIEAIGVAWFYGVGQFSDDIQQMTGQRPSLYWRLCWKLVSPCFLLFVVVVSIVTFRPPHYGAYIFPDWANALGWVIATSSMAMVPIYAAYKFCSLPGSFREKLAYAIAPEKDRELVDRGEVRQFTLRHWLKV

Row | Compound | pKi [1] | pKi [2]
1 | CN(C)Cc1ccccc1Oc1ccc(I)cc1CO | < 6.00 | 9.92
2 | CN(C)Cc1ccccc1Sc1ccc(I)cc1CO | < 6.00 | 10.05
4 | CN(C)Cc1ccccc1Sc1ccc(C#N)cc1N [DASB] | < 6.00 | –

Other lines, results leading:

Row | pKi [1] | pKi [2] | Compound
5 | 6.08 | 11.00 | CN(C)Cc1ccccc1Sc1ccc(I)cc1N
6 | < 6.00 | 7.31 | CN(C)Cc1ccccc1Cc1ccc(I)cc1N
